Results reported in ChEMBL document CHEMBL4270638, “Sulfonyl-containing phenyl-pyrrolyl pentane analogues: Novel non-secosteroidal vitamin D receptor modulators with favorable physicochemical properties, pharmacokinetic properties and anti-tumor activity” (Eur J Med Chem, 2018).
The source made the active and inactive calls. The rule behind the calls is not given here.

Legend:
[1] = target: T1, Retinoic acid receptor RXR-alpha/Vitamin D3 receptor (Homo sapiens, UniProt P11473+P19793); assay: Transactivation of recombinant human VDR/RXRalpha expressed in HEK293 cells after 24 hrs by Dual-luciferase reporter gene assay; format: cell-based
T1 sequence (P11473 whole entry): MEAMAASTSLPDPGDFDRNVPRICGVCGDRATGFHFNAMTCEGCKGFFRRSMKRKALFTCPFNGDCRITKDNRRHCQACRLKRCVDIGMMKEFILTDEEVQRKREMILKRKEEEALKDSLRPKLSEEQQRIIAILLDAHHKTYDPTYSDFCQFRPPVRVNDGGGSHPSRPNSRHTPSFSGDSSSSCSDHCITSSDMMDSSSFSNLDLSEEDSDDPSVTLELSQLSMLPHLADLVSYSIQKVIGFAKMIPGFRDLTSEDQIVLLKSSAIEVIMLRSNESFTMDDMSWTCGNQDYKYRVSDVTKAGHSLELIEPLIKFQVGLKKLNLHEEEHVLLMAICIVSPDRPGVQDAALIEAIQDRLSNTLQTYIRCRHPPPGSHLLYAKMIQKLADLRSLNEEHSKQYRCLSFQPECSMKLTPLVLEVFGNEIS
T1 sequence (P19793 whole entry): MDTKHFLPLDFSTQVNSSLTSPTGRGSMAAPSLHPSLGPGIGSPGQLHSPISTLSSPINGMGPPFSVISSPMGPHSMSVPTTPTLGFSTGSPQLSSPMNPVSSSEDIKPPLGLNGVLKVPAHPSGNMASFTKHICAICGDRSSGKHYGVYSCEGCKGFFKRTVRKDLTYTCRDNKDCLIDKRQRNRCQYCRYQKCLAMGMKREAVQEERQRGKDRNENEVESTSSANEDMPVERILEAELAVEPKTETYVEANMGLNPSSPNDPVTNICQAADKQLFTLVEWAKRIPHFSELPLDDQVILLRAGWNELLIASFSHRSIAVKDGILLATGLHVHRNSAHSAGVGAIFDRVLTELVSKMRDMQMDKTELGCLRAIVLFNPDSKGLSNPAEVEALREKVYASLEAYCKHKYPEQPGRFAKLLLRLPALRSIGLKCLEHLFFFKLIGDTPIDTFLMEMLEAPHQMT

MCF7 [2] = assay: Cell cycle arrest in human MCF7 cells expressing scrambled siRNA assessed as accumulation at G0/G1 phase at 1 uM after 24 hrs by propidium iodide staining based flow cytometry (reference value: 49.28%); format: functional
MCF7 [3] = assay: Antiproliferative activity against human MCF7 cells expressing VDR siRNA assessed as reduction in BrdU incorporation after 16 hrs by ELISA; format: functional, cell-based; details: MCF7, 16 h
MCF7 [4] = assay: Cell cycle arrest in human MCF7 cells expressing scrambled siRNA assessed as accumulation at G2/M phase at 1 uM after 24 hrs by propidium iodide staining based flow cytometry (reference value: 19.6%); format: functional
MCF7 [5] = assay: Cell cycle arrest in human MCF7 cells expressing VDR siRNA assessed as accumulation at G0/G1 phase at 1 uM after 24 hrs by propidium iodide staining based flow cytometry (reference value: 49.17%); format: functional
MCF7 [6] = assay: Induction of apoptosis in human MCF7 cells expressing scrambled siRNA assessed as live cells at 1 uM after 24 hrs by Annexin-V-FITC/propidium iodide staining based flow cytometry (reference value: 97.93%); format: functional
MCF7 [7] = assay: Induction of apoptosis in human MCF7 cells expressing scrambled siRNA assessed as early apoptotic cells at 1 uM after 24 hrs by Annexin-V-FITC/propidium iodide staining based flow cytometry (reference value: 0.93%); format: functional
MCF7 [8] = assay: Induction of apoptosis in human MCF7 cells expressing scrambled siRNA assessed as necrotic cells at 1 uM after 24 hrs by Annexin-V-FITC/propidium iodide staining based flow cytometry (reference value: 0.16%); format: functional
MCF7 [9] = assay: Induction of apoptosis in human MCF7 cells expressing VDR siRNA assessed as live cells at 1 uM after 24 hrs by Annexin-V-FITC/propidium iodide staining based flow cytometry (reference value: 98.35%); format: functional
MCF7 [10] = assay: Induction of apoptosis in human MCF7 cells expressing VDR siRNA assessed as early apoptotic cells at 1 uM after 24 hrs by Annexin-V-FITC/propidium iodide staining based flow cytometry (reference value: 0.49%); format: functional
MCF7 [11] = assay: Induction of apoptosis in human MCF7 cells assessed as upregulation of p21 expression at 1 uM after 24 hrs by Western blot analysis; format: functional, cell-based
Outline: (§1)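 MCF-7 cells treated at 1 µM for 24 h. Lysates resolved by 10% SDS-PAGE and transferred to PVDF. Probed with rabbit anti-p21, anti-p27 and anti-Bax antibodies, with mouse anti-β-actin as loading control. HRP-conjugated secondary antibodies; bands detected on an infrared scanner.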

MCF7 [12] = assay: Induction of apoptosis in human MCF7 cells assessed as upregulation of Bax expression at 1 uM after 24 hrs by Western blot analysis; format: functional, cell-based; outline: as §1
[13] = Half life in rat liver microsomes in presence of NADPH by HPLC method; format: ADME, microsome
Outline: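 Compounds incubated with rat liver microsomes plus NADPH. Remaining compound quantified by HPLC at 0, 5, 10, 20, 30, 45, 60 and 90 min, and half-life calculated.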

[14] = Half life in Sprague-Dawley rat at 5 mg/kg, iv by HPLC method; format: ADME, organism-based; details: in vivo
Outline: (§2)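 Male Sprague-Dawley rats, 180–220 g, n = 3 per group. Dosed iv at 5 mg/kg or ip at 20 mg/kg in ethanol/EL/saline (1:1:18). Plasma sampled at 0, 0.083, 0.167, 0.25, 0.5, 1, 2, 4, 8, 12 and 24 h and centrifuged 12000 rpm for 10 min. Plasma drug measured by HPLC; parameters by PK modelling; mean ± SD.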

[15] = Half life in Sprague-Dawley rat at 20 mg/kg, ip by HPLC method; format: ADME, organism-based; details: in vivo; outline: as §2
[16] = Mean residence time in Sprague-Dawley rat at 20 mg/kg, ip by HPLC method; format: ADME, organism-based; details: in vivo; outline: as §2
[17] = Clearance in Sprague-Dawley rat at 20 mg/kg, ip by HPLC method; format: ADME, organism-based; details: in vivo; outline: as §2
[18] = Bioavailability in Sprague-Dawley rat at 20 mg/kg, ip by HPLC method; format: ADME, organism-based; details: in vivo; outline: as §2
MCF7 [19] = assay: Antitumor activity against human MCF7 cells xenografted in Balb/c nude mouse assessed as increase in p27 expression at 10 mg/kg, ip administered three times a week for three weeks starting from day 7 after tumor cell inoculation by immunohistochemical analysis; format: functional, organism-based
MCF7 [20] = assay: Antitumor activity against human MCF7 cells xenografted in Balb/c nude mouse assessed as increase in Bax expression at 10 mg/kg, ip administered three times a week for three weeks starting from day 7 after tumor cell inoculation by immunohistochemical analysis; format: functional, organism-based
Mus musculus [21] = assay: Hypercalcemic effect in Balb/c nude mouse xenografted with human MCF7 cells assessed as effect on serum calcium level at 10 mg/kg, ip administered three times a week for three weeks starting from day 7 after tumor cell inoculation measured on day 17 during compound dosing (reference value: 0.6 umol/ml); format: ADME, organism-based; details: in vivo
Mus musculus [22] = assay: Hypercalcemic effect in Balb/c nude mouse xenografted with human MCF7 cells assessed as effect on serum calcium level at 10 mg/kg, ip administered three times a week for three weeks starting from day 7 after tumor cell inoculation measured on day 27 (reference value: 0.6 umol/ml); format: ADME, organism-based; details: in vivo

| EC50 [1] | IC50 (MCF7 [3]) | half-life [13] | half-life [14] | half-life [15] | MRT [16] | CL/F [17] | bioavailability [18] | Structure (SMILES) | Activity (MCF7 [2]) | Activity (MCF7 [4]) | Activity (MCF7 [5]) | Activity (MCF7 [6]) | Activity (MCF7 [7]) | Activity (MCF7 [8]) | Activity (MCF7 [9]) | Activity (MCF7 [10]) | Activity (MCF7 [11]) | Activity (MCF7 [12]) | Activity (MCF7 [19]) | Activity (MCF7 [20]) | further results |
| --- | --- | --- | --- | --- | --- | --- | --- | --- | --- | --- | --- | --- | --- | --- | --- | --- | --- | --- | --- | --- | --- |
| 6.41 nM | > 50000 nM | 0.954 h | 4.72 h | 10.8 h | 15.7 h | 16.5 mL/min | 43.2% | CCN(CC)CCNC(=O)c1ccc(C(CC)(CC)c2ccc(OCSC)c(C)c2)n1CC | 55.26% | 15.96% | 50.3% | 94.7% | 1.31% | 0.34% | 97.35% | 0.47% | Active | Active | Active | Active | Activity (Mus musculus [21]): Non-Toxic; Activity (Mus musculus [22]): Non-Toxic |
| 38.2 nM | > 50000 nM | 0.987 h | 6.6 h | 7.65 h | 11.9 h | 27.7 mL/min | 40.3% | CCN(CC)CCNC(=O)c1cc(C(CC)(CC)c2ccc(OCS(=O)(=O)c3ccccc3)c(C)c2)cn1CC | 55.96% | 13.22% | 50.69% | 94.96% | 1.21% | 0.46% | 97.48% | 0.7% | Active | Active | Active | Active | Activity (Mus musculus [21]): Non-Toxic; Activity (Mus musculus [22]): Non-Toxic |
